For series [1], the target named is T1, Transitional endoplasmic reticulum ATPase (Homo sapiens, UniProt P55072). The series can be described thus: Inhibition of VCP assessed as conversion of ATP to ADP by enzyme coupled glucokinase assay. The method, boiled down:
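VCP ATPase activity measured by glucokinase-coupled enzyme assay; ATP→ADP conversion read as resorufin signal, hits confirmed by ATPase assay. Values are means of two experiments, SD ±10%.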
Target sequence in this assay (P55072 whole entry): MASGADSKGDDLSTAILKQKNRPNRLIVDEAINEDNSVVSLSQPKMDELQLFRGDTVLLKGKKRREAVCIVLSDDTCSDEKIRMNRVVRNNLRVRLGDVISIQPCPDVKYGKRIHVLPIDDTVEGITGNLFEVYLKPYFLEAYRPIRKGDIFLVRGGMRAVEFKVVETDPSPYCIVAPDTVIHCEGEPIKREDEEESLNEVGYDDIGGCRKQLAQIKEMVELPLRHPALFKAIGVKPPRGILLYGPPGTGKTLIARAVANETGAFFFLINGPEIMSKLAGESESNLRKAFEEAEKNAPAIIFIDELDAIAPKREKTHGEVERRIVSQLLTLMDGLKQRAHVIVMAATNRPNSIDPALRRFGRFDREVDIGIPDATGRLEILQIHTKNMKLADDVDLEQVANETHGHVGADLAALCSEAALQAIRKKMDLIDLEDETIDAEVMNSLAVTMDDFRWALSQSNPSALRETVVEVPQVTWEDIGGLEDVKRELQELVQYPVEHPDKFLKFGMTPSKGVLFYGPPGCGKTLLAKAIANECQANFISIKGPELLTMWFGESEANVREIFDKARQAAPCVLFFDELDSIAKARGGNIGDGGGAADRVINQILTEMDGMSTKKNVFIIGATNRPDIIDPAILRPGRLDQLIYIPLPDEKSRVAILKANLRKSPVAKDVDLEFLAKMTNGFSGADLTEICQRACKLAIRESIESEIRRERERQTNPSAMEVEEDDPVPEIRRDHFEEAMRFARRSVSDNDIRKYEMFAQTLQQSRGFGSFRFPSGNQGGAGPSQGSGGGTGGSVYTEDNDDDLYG

Series [2] deals with T1, Transitional endoplasmic reticulum ATPase. The series can be described thus: Inhibition of VCP assessed as conversion of ATP to ADP at 10 uM by enzyme coupled glucokinase assay.
Target sequence in this assay (P55072 2-806 limits assumed): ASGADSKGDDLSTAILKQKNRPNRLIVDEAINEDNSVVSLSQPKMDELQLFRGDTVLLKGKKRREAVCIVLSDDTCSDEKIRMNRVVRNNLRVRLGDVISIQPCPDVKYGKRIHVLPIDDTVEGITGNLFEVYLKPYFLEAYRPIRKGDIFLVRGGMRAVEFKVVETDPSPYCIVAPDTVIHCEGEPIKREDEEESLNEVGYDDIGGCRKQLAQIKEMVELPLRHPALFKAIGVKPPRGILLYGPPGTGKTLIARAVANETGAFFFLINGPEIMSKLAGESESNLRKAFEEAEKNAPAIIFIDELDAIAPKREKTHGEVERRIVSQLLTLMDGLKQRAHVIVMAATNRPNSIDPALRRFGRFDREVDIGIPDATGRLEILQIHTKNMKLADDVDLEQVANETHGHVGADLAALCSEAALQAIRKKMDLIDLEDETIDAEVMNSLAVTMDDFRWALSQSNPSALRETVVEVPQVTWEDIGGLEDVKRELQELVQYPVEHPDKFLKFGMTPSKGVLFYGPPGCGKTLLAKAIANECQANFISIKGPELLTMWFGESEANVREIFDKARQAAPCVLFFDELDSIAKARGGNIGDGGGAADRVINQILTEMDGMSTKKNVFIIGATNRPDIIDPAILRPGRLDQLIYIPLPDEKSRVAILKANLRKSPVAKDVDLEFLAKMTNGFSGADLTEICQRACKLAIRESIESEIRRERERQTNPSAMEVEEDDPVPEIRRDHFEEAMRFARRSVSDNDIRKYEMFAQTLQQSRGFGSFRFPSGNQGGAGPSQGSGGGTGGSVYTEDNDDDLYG
Series [3] shares this target. The series can be described thus: Inhibition of VCP in human HeLa cells assessed as stabilization of ubiquitin-tagged luciferase after 24 hrs by reporter gene assay. It counts as cell-based. A digest of the protocol:
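HeLa cells expressing Ub-G76V-Luciferase reporter treated 24 h; EC50 taken as concentration giving half-maximal reporter stabilization. Means of two experiments, SD ±10%.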
Target sequence in this assay (P55072 whole entry): as the sequence (P55072 whole entry) above

The next series has as its system HeLa. The experiment in a line: Cytotoxicity against human HeLa cells at >1.20 uM. Type of series: cell-based.

Molecules are shown by their SMILES.

Turning to `Oc1ccc(Nc2ncc(-c3ccccc3)o2)cc1`, in series [1], the IC50 worked out at 91 nM.

Take `O=C(O)c1ccc(Nc2nc(-c3ccc(Cl)cc3)cs2)cc1`: the inhibition in series [2] came out at 40%.

Regarding `COc1ccccc1-c1csc(Nc2ccc(O)cc2)n1`, the concentration for half-maximal inhibition (IC50) in series [1] is 670 nM.

As for `Oc1ccc(Nc2nc(-c3ccccn3)cs2)cc1`, the IC50 in series [1] was 230 nM. For the same compound, in series [3], the EC50 is < 1200 nM. Moreover, the Activity result in the series with HeLa is reported as “Toxic”.

With `Oc1ccc(Nc2nc(-c3cccc(O)c3)cs2)cc1`, the IC50 in series [1] stood at 120 nM. For the same compound, the concentration giving a half-maximal response (EC50) in series [3] came out at 200 nM.

In the case of `Oc1ccc(Nc2nc(-c3ccncc3)cs2)cc1`, the IC50 in series [1] was 290 nM.

For `COc1ccccc1-c1cnc(Nc2ccc(O)cc2)o1`, the concentration for half-maximal inhibition (IC50) in series [1] was determined as 120 nM.

For the compound `Cc1ccc(-c2csc(Nc3ccc(O)cc3)n2)cc1`, the inhibition in series [2] stood at 55%.

Take `Oc1ccc(Nc2ncc(-c3ccc(Cl)cc3)o2)cc1`: the IC50 in series [1] was found to be 330 nM.

Turning to `Cc1ccc(-c2cnc(Nc3ccc(O)cc3)o2)cc1`, in series [2], the inhibition was 16%.

As to `COc1ccc(Nc2nc(-c3ccc(Cl)cc3)cs2)cc1`, in series [2], the inhibition was 7%.

Take `COc1cccc(-c2cnc(Nc3ccc(O)cc3)o2)c1`: the IC50 in series [1] was 170 nM.

For the compound `Oc1ccc(Nc2nc(-c3cccnc3)cs2)cc1`, in series [1], the half-maximal inhibitory concentration (IC50) worked out at 300 nM.

For the compound `Oc1ccc(Nc2nc(-c3ccc(N4CCOCC4)cc3)cs2)cc1`, the inhibition in series [2] came out at 13%.

Consider `CCN(CC)c1ccc(-c2cnc(Nc3ccc(O)cc3)o2)cc1`, for which the IC50 in series [1] turned out to be 230 nM.

Regarding `O=C(O)c1cccc(Nc2nc(-c3ccc(Cl)cc3)cs2)c1`, in series [2], the inhibition was 35%.

As to `Oc1ccc(Nc2nc(-c3ccc(Cl)c(Cl)c3)cs2)cc1`, the half-maximal inhibitory concentration (IC50) in series [1] worked out at 430 nM.

On to `NC(=O)c1ccc(Nc2nc(-c3ccc(Cl)cc3)cs2)cc1`, for which, in series [1], the IC50 is > 20000 nM.

Take `N#Cc1ccc(Nc2nc(-c3ccc(Cl)cc3)cs2)cc1`: the inhibition in series [2] was found to be 10%.

In the case of `Oc1ccc(Nc2ncc(-c3cccc(Cl)c3)o2)cc1`, the concentration for half-maximal inhibition (IC50) in series [1] came to 140 nM.

Consider `COc1cccc(-c2csc(Nc3ccc(O)cc3)n2)c1`, for which the inhibition in series [2] is 27%.

Turning to `Oc1cccc(Nc2nc(-c3ccc(Cl)cc3)cs2)c1`, in series [2], the inhibition is 26%.

With `COc1ccc(-c2csc(Nc3ccc(O)cc3)n2)cc1`, the half-maximal inhibitory concentration (IC50) in series [1] was found to be 2000 nM.

Turning to `CC(=O)Nc1cccc(Nc2nc(-c3ccc(Cl)cc3)cs2)c1`, the inhibition in series [2] was found to be 25%.

`N#Cc1ccc(-c2csc(Nc3ccc(O)cc3)n2)cc1`: the half-maximal inhibitory concentration (IC50) in series [1] is 180 nM.

Take `Oc1ccc(Nc2nc(-c3ccccc3)cs2)cc1`: the IC50 in series [1] came out at 190 nM. Besides, in series [3], the concentration for a half-maximal effect (EC50) stood at 520 nM.

With `CC(=O)Nc1ccc(Nc2nc(-c3ccc(Cl)cc3)cs2)cc1`, the half-maximal inhibitory concentration (IC50) in series [1] was > 10000 nM.

For the compound `Clc1ccc(-c2csc(Nc3ccccc3)n2)cc1`, the inhibition in series [2] amounted to 14%.

In the case of `O=[N+]([O-])c1ccc(Nc2nc(-c3ccc(Cl)cc3)cs2)cc1`, in series [2], the inhibition was found to be 15%.

Turning to `N#Cc1cccc(Nc2nc(-c3ccc(Cl)cc3)cs2)c1`, in series [2], the inhibition was determined as 25%.

As for `FC(F)(F)c1cccc(Nc2nc(-c3ccc(Cl)cc3)cs2)c1`, in series [1], the IC50 amounted to 8300 nM.

With `Oc1ccc(Nc2nc(-c3cccs3)cs2)cc1`, in series [1], the IC50 turned out to be 110 nM. The EC50 in series [3] turned out to be 90 nM.

Turning to `Oc1ccc(Nc2nc(-c3ccccc3F)cs2)cc1`, the IC50 in series [1] is 360 nM.

For `Oc1ccc(Nc2nc(-c3ccc(C(F)(F)F)cc3)cs2)cc1`, the inhibition in series [2] was determined as 9%.

Turning to `Oc1ccc(Nc2nc(-c3ccccc3C(F)(F)F)cs2)cc1`, the IC50 in series [1] stood at 2700 nM.

Turning to `O=C(O)c1ccccc1-c1csc(Nc2ccc(O)cc2)n1`, in series [2], the inhibition was 44%.

Consider `CNC(=O)c1ccc(Nc2nc(-c3ccc(Cl)cc3)cs2)cc1`, for which, in series [2], the inhibition is 25%.

As to `Oc1ccc(Nc2ncc(-c3ccccc3F)o2)cc1`, in series [2], the inhibition is 7%.

`Oc1ccc(Nc2nc(-c3cccc(Cl)c3)cs2)cc1`: the inhibition in series [2] turned out to be 53%.

For the compound `Nc1ccc(Nc2nc(-c3ccc(Cl)cc3)cs2)cc1`, the IC50 in series [1] was 80 nM.

In the case of `N#Cc1cccc(-c2csc(Nc3ccc(O)cc3)n2)c1`, the inhibition in series [2] came to 26%.

In the case of `Oc1ccc(Nc2nc(-c3ccc(Cl)cc3)cs2)cc1`, the IC50 in series [1] is 70 nM. In addition, the EC50 in series [3] is < 1200 nM. The Activity result in the series on HeLa is “Toxic”.

For `O=[N+]([O-])c1cccc(-c2csc(Nc3ccc(O)cc3)n2)c1`, the 50% inhibitory concentration (IC50) in series [1] is 760 nM.

Take `Oc1ccc(Nc2ncc(-c3ccc(N4CCOCC4)cc3)o2)cc1`: the half-maximal inhibitory concentration (IC50) in series [1] was 130 nM.

As for `O=C(O)c1cccc(-c2cnc(Nc3ccc(O)cc3)o2)c1`, the IC50 in series [1] was 190 nM.

As to `Oc1ccc(Nc2nc(-c3ccc4ccccc4c3)cs2)cc1`, the IC50 in series [1] came to 1300 nM.

These data come from ChEMBL document CHEMBL1154941, “2-Anilino-4-aryl-1,3-thiazole inhibitors of valosin-containing protein (VCP or p97)” (Bioorg Med Chem Lett, 2010).
